Data reported in PubChem BioAssay.
Records with an inconclusive call do not appear.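 The calls were made as follows, unless noted: active = cell viability at or below a set limit in both duplicate runs, the limit being the all-compound median minus 4 SD (cut at about 23% in these data, passing the limit was not always enough); inconclusive = no clear call, values can overlap the other calls; inactive = the rest.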

What was measured:
[1] = OD615 S. cerevisiae growth inhibition, permissive medium, pilot counter-assay, permissive growth control for S. cerevisiae lifespan shortening project (AID 705;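 active = growth inhibition above 25% in both replicates, a cutoff set 3 SD above the mean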); conditions: OD615, 24 h, at 10 µM, stronger effect = higher value
How it was run: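 Material: engineered DeaD yeast; Compound: one dose 10 µM, DMSO 0.25% final; Detection: absorbance (optical density) at 615 nm; Buffer or medium: permissive raffinose/galactose medium; Timing: 24 h exposure, 30 °C.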

[2] = Restrictive medium S. cerevisiae growth inhibition, OD615, pilot screen of yeast lifespan reduction project, restrictive growth control (AID 706;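 active = growth inhibition above a set limit, 3 SD over mean compound inhibition, in both replicates, cut at about 43% in these data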;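 also: modified DeaD lifespan yeast strain shifted to restrictive glucose medium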); conditions: OD615, 48 h, at 10 µM, stronger effect = higher value
How it was run: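 Buffer or medium: restrictive glucose medium (CSMM-D); test system: modified S. cerevisiae; doses: single dose of 10 µM compound final, 0.25% DMSO; schedule: 48 h compound exposure at 30 °C; detection: absorbance (optical density) measured at 615 nm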

[3] = viability gain of MRP-1-high H69AR cells under doxorubicin, pilot screen, MRP-1 activator project, CellTiter-Glo, duplicate (AID 807;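 active = viability increase at or above a cutoff of the median across tested compounds plus 3 SD, cut at about 8.5% in these data, passing the limit was not always enough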;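 also: compound pretreatment 18-22 h then 72 h combined with doxorubicin; 0% = doxorubicin alone and 100% = vehicle without doxorubicin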); conditions: H69AR viability with doxorubicin, CellTiter-Glo luminescence; at 10 µM; stronger effect = higher value
[4] = growth suppression of beta-catenin knockout HCT116, pilot screen, human colon tumor cells (AID 823); conditions: CellTiter-Glo, 60 h, at 10 µM, stronger effect = lower value;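 also: 0% = wells killed by 20 µM Hyamine and 100% = untreated DMSO cell wells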
[5] = growth suppression of PTEN-deleted HCT116, pilot screen, cell-based, HCT116 clonal line, CellTiter-Glo (AID 824;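 active = viability at or below 27.92% in each of two runs, the all-compound median minus 4 SD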;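 also: 0% = 20 µM Hyamine control and 100% = vehicle cell control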); conditions: 60 h, at 10 µM, stronger effect = lower value
[6] = inhibitors of the yeast RAM network, pilot screen, dse1pr::URA3 reporter, 5-FOA selection (AID 869;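 active = inhibition over a set limit, the all-compound mean plus 3 SD, in both replicate runs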;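 also: 0% = DMSO wells with no growth and 100% = 10 µM 1-NA-PP1 with full growth; RAM network block rescues cells from 5-FOA so hits raise OD615 growth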); conditions: S. cerevisiae dse1pr::URA3 5-FOA growth, OD615, 2 d; at 10 µM; stronger effect = higher value; strain carries analog-sensitive mutant Cbk1 kinase
[7] = RAM signaling pathway blockade in yeast – S. cerevisiae, Pdr1DBD-CYC8 efflux-inhibited sensitized strain, primary screen (AID 1298;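 active = RAM network inhibition above 8.4% in each of two replicates, 3 SD over the compound average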;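 also: 0% = DMSO untreated cells without growth and 100% = 10 µM 1-NA-PP1 full growth; higher means more yeast growth rescued from 5-FOA killing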); conditions: S. cerevisiae cbk1-as DSE1-URA3 strain, 5-FOA growth OD615, 2 d; at 50 µM; stronger effect = higher value

O=C(OCN1C(=O)c2ccccc2C1=O)c1ccco1
inactive: growth inhibition [1] -3.8% | growth inhibition [2] 0.045% | viability increase [3] -2.17% | viability [4] 96.7% | viability [5] 93.3% | inhibition [6] 3.23% | RAM network inhibition [7] 3.35%

Cc1cc(C)nc(NS(=O)(=O)c2ccc(NC(=O)C3CC(=O)N(c4ccccc4)C3)cc2)n1 (stereo unspecified)
inactive: growth inhibition [1] -4.82% | growth inhibition [2] 7.38% | viability increase [3] 1.33% | viability [4] 104% | viability [5] 100% | inhibition [6] 1.81% | RAM network inhibition [7] 3.68%

CCOC(=O)c1c(C)n(C)c2cc(Br)c(C(=O)OC)cc12
inactive: growth inhibition [1] 8.75% | growth inhibition [2] -4.36% | viability increase [3] -3.53% | viability [4] 97% | viability [5] 96.3% | inhibition [6] 1.99% | RAM network inhibition [7] 7.11%

c1cnc(N2CCSCC2)nc1
inactive: growth inhibition [1] 2.61% | growth inhibition [2] 2.42% | viability increase [3] -2.73% | viability [4] 104% | viability [5] 101% | inhibition [6] 0.69% | RAM network inhibition [7] 3.1%

CC(C)CN(CC(C)C)c1nnc(N)s1
inactive: growth inhibition [1] 3.15% | growth inhibition [2] 2.1% | viability increase [3] 1.25% | viability [4] 103% | viability [5] 99.5% | inhibition [6] 0.56% | RAM network inhibition [7] 1.13%

CCC(Sc1ccc2nnc(-c3cccnc3)n2n1)C(=O)O (stereo unspecified)
inactive: growth inhibition [1] -18.7% | growth inhibition [2] -14.8% | viability increase [3] -0.8% | viability [4] 100% | viability [5] 95.8% | inhibition [6] 2.44% | RAM network inhibition [7] 6.69%

N#CC1=C(SCC(=O)Nc2ccccc2)NC(=O)CC1c1ccc(O)cc1 (stereo unspecified)
inactive: growth inhibition [1] -15.2% | growth inhibition [2] -10.5% | viability increase [3] -2.43% | viability [4] 91.4% | viability [5] 86.5% | inhibition [6] 1.42% | RAM network inhibition [7] -0.69%

O=C(NCC1CCCO1)c1ccc2c(c1)C(=O)N(C1CCCCC1)C2=O (stereo unspecified)
inactive: growth inhibition [1] -10.7% | growth inhibition [2] -6.06% | viability increase [3] 1.19% | viability [4] 100% | viability [5] 91.5% | inhibition [6] 3.77% | RAM network inhibition [7] 3.57%

C=CCOC(=O)C1CC=CCC1C(=O)Oc1ccc(F)cc1F (stereo unspecified)
inactive: growth inhibition [1] -18.3% | growth inhibition [2] -15.3% | viability increase [3] -1.32% | viability [4] 100% | viability [5] 94% | inhibition [6] 2.56% | RAM network inhibition [7] 1.82%

Cc1cccc(NC(=O)C2C(C(=O)O)C3C=CC2C32CC2)c1C (stereo unspecified)
inactive: growth inhibition [1] -2.43% | growth inhibition [2] -9.19% | viability increase [3] -1.67% | viability [4] 95.2% | viability [5] 93.5% | inhibition [6] 1.42% | RAM network inhibition [7] -0.78%

O=C(Cn1nc(Cc2cccnc2)c2ccccc2c1=O)N1CCN(C(=O)c2ccco2)CC1
inactive: growth inhibition [1] 4.07% | growth inhibition [2] 0.805% | viability increase [3] -0.74% | viability [4] 104% | viability [5] 104% | inhibition [6] 0.64% | RAM network inhibition [7] 2.7%

O=C(CCS(=O)(=O)c1cccc2nsnc12)N1CCN(C(=O)c2ccco2)CC1
inactive: growth inhibition [1] -2.63% | growth inhibition [2] -12.5% | viability increase [3] -4.22% | viability [4] 103% | viability [5] 102% | inhibition [6] 0.36% | RAM network inhibition [7] 1.07%

CCOC(=O)c1ccc(S(=O)(=O)N2CCN(CCC#N)CC2)cc1
inactive: growth inhibition [1] -7.13% | growth inhibition [2] 0.63% | viability increase [3] 1.42% | viability [4] 102% | viability [5] 99.4% | inhibition [6] 0.195% | RAM network inhibition [7] 0.21%

O=C(COc1ccc2c3c(c(=O)oc2c1)CCC3)c1ccc2c(c1)OCO2
inactive: growth inhibition [1] -8.44% | growth inhibition [2] -1.49% | viability increase [3] 2.35% | viability [4] 63.2% | viability [5] 65.1% | inhibition [6] 2.27% | RAM network inhibition [7] 7.83%

COc1cccc(CNC(=O)CN(c2cc(C)cc(C)c2)S(=O)(=O)c2c(C)noc2C)c1
inactive: growth inhibition [1] -6.25% | growth inhibition [2] -3.9% | viability increase [3] -2.41% | viability [4] 90.3% | viability [5] 90.4% | inhibition [6] 1.34% | RAM network inhibition [7] 7.12%

CCSc1sccc1C1C(C#N)=C(N)N(c2cccnc2)C2=C1C(=O)CC(C)(C)C2 (stereo unspecified)
inactive: growth inhibition [1] -14.3% | growth inhibition [2] -6.69% | viability increase [3] -6.56% | viability [4] 92.1% | viability [5] 93.2% | inhibition [6] 0.9% | RAM network inhibition [7] 12.4%

O=C(Nc1cccc(F)c1)c1ccc(S(=O)(=O)N2CCOCC2)cc1
inactive: growth inhibition [1] -17% | growth inhibition [2] -7.46% | viability increase [3] -2.24% | viability [4] 98.3% | viability [5] 99.6% | inhibition [6] 1.13% | RAM network inhibition [7] -1.21%

CCOC(=O)c1[nH]c2ccccc2c1NC(=O)c1ccc(Br)o1
inactive: growth inhibition [1] -6.18% | growth inhibition [2] -1.93% | viability increase [3] -3.95% | viability [4] 70.3% | viability [5] 69.9% | inhibition [6] 0.96% | RAM network inhibition [7] 7.09%
